From PubChem BioAssay
Compounds with a hit are over-represented: about 4.8% of the library has one in this group of screens.
HSF1 inh = HSF1 inhibition. activity change, negative = inhibition, % at 7.5 µM (by protocol). 300,000 compounds, 0.77% hits. AID 2098. NIH3T3-HGL HSE-luciferase, MG132-induced, luminescence 8 h; hits give low values;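 active = more than half of replicate wells show activity change below -50%, luminescence cut by over half; inconclusive = some wells, but at most half, below -50%; inactive = no replicate well below -50%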;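 note: luciferase reports HSF-1 transcriptional activity via heat shock element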
697 NFkB inh = lowers PMA/ionomycin-induced NF-kB signal in 697 B cells | 697 B-cell NF-kB luciferase reporter, 16 h | inhibition, % at 4 µM | 330,000 compounds, 0.33% hits; in the data active = inhibition above about 35%
Jurkat NFkB inh = inhibitors of the PMA/ionomycin-induced NF-kB reporter in Jurkat cells | PMA/ionomycin-induced NF-kB luciferase reporter, luminescence | inhibition, % at 4 µM | 330,000 compounds, 0.53% hits; in the data active = inhibition above about 50%
T cruzi repl = T. cruzi replication inhibition; T. cruzi beta-gal in NIH3T3, luminescence, 90 h; inhibition, % (test concentration not listed); 300,000 compounds, 1.4% hits; AID 1885;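 active = mean inhibition across valid replicates above about 55%, limit read from the data; inconclusive = mean below that limit but half or more replicates reach it; inactive = mean below it, under half of replicates reach it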;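 note: signal also drops with host cell toxicity which is not excluded here; higher percent means less beta-gal luminescence so fewer parasites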
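System: NIH/3T3 fibroblasts plus reporter T. cruzi. Medium: DMEM plus 2% FBS. Probe or stimulus: 5000 reporter trypomastigotes per well. Compound: single 50 nL compound addition per well in DMSO. Incubation: co-culture of at least 90 h after 3 h attachment. Detection: GalScreen β-gal luminescence, detergent lysis, 60 min. Evaluation: parasite load inhibition, %.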
GPR7 antag = antagonists of human GPR7 (neuropeptides B/W receptor 1); AID 1861; 290,000 compounds, 1.1% hits; P48145; inhibition, % at 4.4 µM; GPR7-expressing cells, fluorescence antagonist assay; in the data active = inhibition above about 16%, passing the limit was not always enough;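 note: cells stimulated with the agonist NPW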
Target sequence (P48145 whole entry, looked up): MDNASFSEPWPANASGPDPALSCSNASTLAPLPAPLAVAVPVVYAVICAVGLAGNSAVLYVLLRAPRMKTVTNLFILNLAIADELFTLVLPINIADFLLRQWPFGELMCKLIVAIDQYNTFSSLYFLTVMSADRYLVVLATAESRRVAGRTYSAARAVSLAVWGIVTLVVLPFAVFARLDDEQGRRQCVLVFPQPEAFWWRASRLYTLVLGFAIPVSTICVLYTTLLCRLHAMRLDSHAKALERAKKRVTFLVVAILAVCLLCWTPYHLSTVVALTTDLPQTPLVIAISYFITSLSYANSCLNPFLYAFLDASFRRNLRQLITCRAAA
HSF1 activator = increases HSF-1 driven luciferase reporter signal; NIH3T3-HGL HSF-1 luciferase reporter, MG132, 8 h; 100% = twice DMSO control signal; activation, % at 9 µM; 300,000 compounds, 1.7% hits; AID 504408;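 active = mean replicate activation of at least 50% with a set share of replicates each reaching 50%; inconclusive = only one of those two conditions met; inactive = mean below 50% and too few replicates reaching it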
697 NFkB conf = inhibitors of the PMA/ionomycin-induced NF-kB reporter in 697 B cells, retest. shares compounds with 697 NFkB inh. 697 B-cell NF-kB luciferase, 16 h. inhibition, % at 4 µM. 2,000 compounds, 35% hits. AID 449746; in the data active = inhibition mostly above about 28%, no sharp cut-off; inactive = mostly below about 22%
Each line names hits and unclear results; the compound was inactive in the other large screens (follow-up assays come after a bar, where shown); ! = a repeat was not active.

Cc1nnc2ccc(-c3ccc(NS(=O)(=O)c4ccccc4)cc3)nn12	697 NFkB inh 37.5 (no result: HSF1 inh, T cruzi repl, GPR7 antag, HSF1 activator) | 697 NFkB conf inactive
O=C(NCCNC(=O)c1ccccn1)c1ccccc1	none
Cn1c(=O)c(C(=O)Nc2ccccn2)c(O)c2ccccc21	none | 697 NFkB conf inactive
COc1ccc2nc(NC(=O)c3cccs3)sc2c1	none | 697 NFkB conf inactive
O=[N+]([O-])c1cc(C=Nc2cccc3c(O)cccc23)ccc1Cl	none
S=C(c1ccc2c(c1)OCO2)N1CCOCC1	none
Cc1ccnc2nc(C(=O)OCC(=O)N3CC(C)CC(C)C3)nn12 (stereo not given)	none (no result: HSF1 inh, T cruzi repl, GPR7 antag, HSF1 activator)
COCCNC(=O)C1CCC(Cn2c(=S)[nH]c3ccccc3c2=O)CC1 (stereo not given)	none
Cc1cc(C)cc(Nc2nc3ccccc3c(=O)[nH]2)c1	none
Fc1ccc(NC(=S)Nc2cccc3ccccc23)cc1	none
Cc1ccc(CSc2nc3ccncc3[nH]2)cc1	none
CC(=O)NCCc1ccc(C(=O)COC(=O)c2cc(C)oc2C)cc1	none (no result: HSF1 inh, T cruzi repl, GPR7 antag, HSF1 activator)
Cc1ccc(S(=O)(=O)N2CCCN(C(=O)c3ccc(-n4cccn4)cc3)CC2)cc1	none (no result: HSF1 inh, T cruzi repl, GPR7 antag, HSF1 activator)
O=C(N/N=C/c1ccc(Cl)cc1Cl)c1ccc(-n2cnnn2)cc1	697 NFkB inh 39 (no result: HSF1 inh, T cruzi repl, GPR7 antag, HSF1 activator) | 697 NFkB conf 35
CN1C(=O)c2cccc3c(S(=O)(=O)Nc4ccccc4F)ccc1c23	697 NFkB inh 37 | 697 NFkB conf 34
Cc1nc2ccccc2c(=O)n1/N=C1\C(=O)N(C)c2ccccc21	697 NFkB inh 58.4 | 697 NFkB conf inactive
CCS(=O)(=O)N1Cc2ccccc2CC1C(=O)NCCc1ccccc1 (stereo not given)	none
CCN1CCN(Cc2ccc(NC(=O)c3ccc(C)c(NC(=O)c4nccn4C)c3)cc2C(F)(F)F)CC1	none (no result: GPR7 antag)
COc1ccc(N(CC(=O)N2CCN(c3ccc(Cl)cc3)CC2)S(=O)(=O)c2c(C)n[nH]c2C)cc1	697 NFkB inh 36.6 | 697 NFkB conf 31.6
COCCCn1c(-c2cccc(Cl)c2)nc2c1c(=O)[nH]c(=O)n2Cc1ccccc1	none
O=C(Nc1ccc(N2CCCCC2)cc1)c1ccccc1	none
CCOc1ccc(S(N)(=O)=O)cc1-c1nc2c(C(C)(C)C)nn(C)c2c(=O)[nH]1	none
CCc1ccc(NC(=O)Nc2ccsc2C(=O)OC)cc1	none | 697 NFkB conf inactive
Cc1ccc(-n2ncc3c2CCCC3NC(=O)CCc2c(C)noc2C)cc1C (stereo not given)	none
Cc1sc(NC(=O)c2ccco2)c(C(c2cccnc2)N2CCC(C)CC2)c1C (stereo not given)	697 NFkB inh 35.7, T cruzi repl 72.4, GPR7 antag 20.2 | 697 NFkB conf inactive
Cc1ccc(-c2c[n+]3c(n2-c2ccccc2)SCC3)cc1	697 NFkB inh 38.7, T cruzi repl 65.8 | 697 NFkB conf 42.2
Cc1cccc(NC(=O)[C@H](NC(=O)[C@@H]2Cc3ccccc3CN2)c2ccccc2)c1	none
CN1CCN(C(=O)/C(=C/c2ccc([N+](=O)[O-])cc2)NC(=O)c2ccccc2)CC1	none
O=C1C(c2ccnc3ccccc23)=C(O)c2ccccc21	none | 697 NFkB conf inactive
CCN1CCN(C(c2cccnc2)c2c(NC(=O)c3ccco3)sc(C)c2C)CC1 (stereo not given)	none (no result: HSF1 inh, T cruzi repl, GPR7 antag, HSF1 activator)
CCC[C@@H](O)c1cc2cc(OC)c(OC)cc2c(=O)o1	none (no result: HSF1 inh, T cruzi repl, GPR7 antag, HSF1 activator)
CC(=O)c1cccc(NC(=O)N2CCCC2C(=O)Nc2c(C)cccc2C)c1 (stereo not given)	none
CC1=CC(C)(C)Nc2ccc(OC(=O)CN3C(=O)CCC3=O)cc21	697 NFkB inh 65, T cruzi repl 56 | 697 NFkB conf 48
COc1ccc(C(=O)C2CCCN(Cc3cc(Cl)ccc3O)C2)c(OC)c1 (stereo not given)	none
O=C(c1ccc(N2CCCC2)c([N+](=O)[O-])c1)N1CCc2ccccc2C1	697 NFkB inh 37 (no result: GPR7 antag) | 697 NFkB conf inactive
CC(C)(C)c1ccc(S(=O)(=O)N2CCC(NC(=O)c3ccco3)CC2)cc1	none
Cc1ccc2c(c1)COc1c3ccc(C(=O)N[C@@H](C)CO)cc3nn1-2	none (no result: GPR7 antag) | 697 NFkB conf inactive
CCOc1ccc(-n2c(SCC(=O)Nc3ccc4c(c3)OCCO4)nc3c(c2=O)SCC3)cc1	697 NFkB inh 37.8 (no result: HSF1 inh, T cruzi repl, HSF1 activator) | 697 NFkB conf 32.3
CN(C)CC(C(=O)c1ccccc1)c1ccccc1 (stereo not given)	T cruzi repl 57.8 | 697 NFkB conf inactive
CC1=CC(C)(C)Nc2ccc(OC(=O)c3ccco3)cc21	697 NFkB inh 79 | 697 NFkB conf 38
CCc1ccc(S(=O)(=O)Nc2cccc(-c3ccc4nnc(C)n4n3)c2)s1	697 NFkB inh 38.5 (no result: GPR7 antag) | 697 NFkB conf inactive
Cc1cc(C)nc(/N=C(\N)Nc2ccc(S(=O)(=O)Nc3nc(C)cc(C)n3)cc2)n1	none
O=C(/C=C\Nc1ccccn1)c1ccc(Cl)cc1	none (no result: HSF1 inh, T cruzi repl, HSF1 activator) | 697 NFkB conf inactive
Cc1nc(Nc2nc(CSc3nc4ccccc4[nH]3)cc(=O)[nH]2)nc2ccccc12	none
CCOc1cc(/C=C2\C(=N)N3N=CSC3=NC2=O)ccc1OS(=O)(=O)c1ccccc1	697 NFkB inh 44 | 697 NFkB conf inactive
CCOC(=O)CSc1ccc2nnc(-c3cccs3)n2n1	none
CN(C)C(=O)CCc1ccc2c3c([nH]c2c1)[C@]1(CCc2ccccc2)[C@@H](C(=O)N2CCCCC2)C[C@H](CC(=O)NCc2ccco2)C(=O)N1CC3	697 NFkB inh 39.1 (no result: HSF1 inh, Jurkat NFkB inh, T cruzi repl, GPR7 antag, HSF1 activator) | 697 NFkB conf inactive
O=C(Oc1ccc(F)cc1)c1cccnc1	none
CC(=O)c1ccc(S(=O)(=O)NCCC(=O)OCC(=O)NCCc2ccccc2)cc1	none
C(=N\Nc1nc2ccccc2s1)/c1cccs1	HSF1 activator inconclusive | 697 NFkB conf inactive
CCCCN(C(=O)CCNC(=O)NC12CC3CC(CC(C3)C1)C2)c1c(N)n(CCC)c(=O)[nH]c1=O	none (no result: GPR7 antag)
O=C(CN1C(=O)S/C(=C\C=C\c2ccccc2)C1=O)N1CCOCC1	none
CC(C)[C@H](N)c1nnc(SCC(=O)c2ccc(Cl)cc2)o1	697 NFkB inh 58.0 | 697 NFkB conf 35.3
CC(=O)c1cc(F)ccc1OCC(=O)N1CCN(c2ccc(F)cc2)CC1	697 NFkB inh 36 (no result: HSF1 inh, HSF1 activator) | 697 NFkB conf inactive
CCOc1ccc(NC(=O)CN(C)C(=O)c2ccc(N3CCCCCC3)c([N+](=O)[O-])c2)cc1OCC	697 NFkB inh 41.9 (no result: GPR7 antag) | 697 NFkB conf inactive
COc1ccc(/C=N\NC(=O)c2sccc2C)cc1Cn1nc(C)cc1C	697 NFkB inh 39.2 | 697 NFkB conf 44.5
O=C(O)CCSc1nc2ccccc2s1	HSF1 inh -63.5, 697 NFkB inh 40.1 | 697 NFkB conf 34.6
O=C1c2ccccc2C(=O)C1c1nccc2ccccc12	HSF1 inh inconclusive | 697 NFkB conf inactive
Cc1ccccc1NC(=O)/C(C#N)=C\c1cc(C)n(-c2ccc(C(=O)O)cc2)c1C	697 NFkB inh 39.7 | 697 NFkB conf inactive
CCCc1ccc2oc(C(=O)NCc3nnc(C)o3)c(C)c2c1	none
